Consider 7 compounds from ChEMBL document CHEMBL3875213, “Quinolines: Microwave-assisted synthesis and their antifungal, anticancer and radical scavenger properties” (Bioorg Med Chem, 2017).

As usually defined, the MIC50 is the lowest concentration that inhibits either 50% of growth or 50% of the strains tested, depending on the study. Low values mean higher susceptibility, high ones lower susceptibility. What is called MIC80 is the lowest concentration that inhibits either 80% of growth or 80% of the strains tested, depending on the study. Low values mean greater potency, high ones weaker potency.

≈ marks a conversion by molar mass, not a printed value. Calls of active or inactive are those of the source. The calls are words filed in the database; no cut-off is given here.

Type in all cases: functional
The subject of assay [1] is Candida albicans. Briefly: Antifungal activity against Candida albicans ATCC 10231 incubated for 48 hrs under dark condition by broth microdilution assay. As to conditions: ATCC 10231, 48 h. A digest of the protocol:
(§1)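 Broth microdilution per CLSI M27-A3 in RPMI-1640. Inocula adjusted to 1-5 x 10^3 CFU/mL. Stocks in DMSO (≤1%), final 3.9-250.0 µg/mL. Incubated 48 h at 30 °C in a moist, dark chamber, read at OD 405. % inhibition computed from growth and sterility control wells, run in triplicate. MIC80/MIC50 taken from four-parameter logistic concentration-response curves; amphotericin B as positive control.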
In general terms: Dilution methods test growth across graded concentrations, often in twofold steps.

Assay [2] is described as follows: Antifungal activity against Cryptococcus neoformans ATCC 32264 incubated for 48 hrs under dark condition by broth microdilution assay. The procedure, abridged:
as §1

Assay [3] has as its system Candida albicans. The experiment in a line: Growth inhibition of Candida albicans ATCC 10231 at 62.5 ug/ml incubated for 48 hrs under dark condition by broth microdilution assay relative to amphotericin B. As to conditions: ATCC 10231, 48 h, read-out: GI. A digest of the protocol:
(§2)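 Yeast broth microdilution (CLSI M27-A3), RPMI-1640, inoculum 1-5 x 10^3 CFU/mL, DMSO ≤1%, 48 h at 30 °C in a moist, dark chamber. […]. Triplicate; amphotericin B as positive control.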

Assay [4] concerns Candida albicans. Briefly: Growth inhibition of Candida albicans ATCC 10231 at 31.25 ug/ml incubated for 48 hrs under dark condition by broth microdilution assay relative to amphotericin B. The conditions noted are these: ATCC 10231, 48 h, read-out: GI. A digest of the protocol: as §2
Assay [5] concerns Candida albicans. Briefly: Growth inhibition of Candida albicans ATCC 10231 at 7.81 ug/ml incubated for 48 hrs under dark condition by broth microdilution assay relative to amphotericin B. The conditions noted are these: ATCC 10231, 48 h, read-out: GI. A digest of the protocol: as §2
In assay [6] the test system is Candida albicans. Briefly: Growth inhibition of Candida albicans ATCC 10231 at 15.62 ug/ml incubated for 48 hrs under dark condition by broth microdilution assay relative to amphotericin B. The conditions noted are these: ATCC 10231, 48 h, read-out: GI. The procedure, abridged: as §2
The nature of assay [7]: Antioxidant activity assessed as fluorescent light-induced superoxide anion scavenging activity at 160 uM incubated for 10 mins by nitroblue tetrazolium dye based assay. A digest of the protocol:
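Superoxide generated photochemically in 50 mM phosphate buffer pH 7.8 with 13 mM L-methionine, 75 µM nitroblue tetrazolium, 100 µM EDTA and 2 µM riboflavin. Compound at 160 µM. 10 min at 25 °C under fluorescent light; dark controls. Read at 575 nm. Resveratrol as positive control; three independent experiments in triplicate.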

In assay [8] the test system is Candida albicans. The experiment in a line: Growth inhibition of Candida albicans ATCC 10231 at 250 ug/ml incubated for 48 hrs under dark condition by broth microdilution assay relative to amphotericin B. As to conditions: ATCC 10231, 48 h, read-out: GI. The procedure, abridged: as §2
For assay [9], the system named is Candida albicans. Briefly: Growth inhibition of Candida albicans ATCC 10231 at 3.9 ug/ml incubated for 48 hrs under dark condition by broth microdilution assay relative to amphotericin B. As to conditions: ATCC 10231, 48 h, read-out: GI. The procedure, abridged: as §2
The nature of assay [10]: Antioxidant activity assessed as fluorescent light-induced superoxide anion scavenging activity incubated for 10 mins by nitroblue tetrazolium dye based assay. A digest of the protocol:
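Riboflavin/light superoxide system: 50 mM phosphate pH 7.8, 13 mM L-methionine, 75 µM NBT, 100 µM EDTA, 2 µM riboflavin, compound 0-200 µg/mL. Fluorescent light for 10 min at 25 °C, dark controls, scavenging measured at 575 nm. Resveratrol as reference.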

Assay [11] can be described thus: Antioxidant activity assessed as DPPH radical scavenging activity incubated for 30 mins under dark condition. The procedure, abridged:
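DPPH (100 µM) in ethanolic medium, stirred 30 min in the dark, absorbance at 517 nm. Compound varied from 0 to 160 µg/mL to find the concentration scavenging 50% of radicals. Three independent experiments, each in triplicate.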
A general note: Loss of DPPH colour is used to gauge radical scavenging.

Assay [12] relates to Candida albicans. Briefly: Growth inhibition of Candida albicans ATCC 10231 at 125 ug/ml incubated for 48 hrs under dark condition by broth microdilution assay relative to amphotericin B. As to conditions: ATCC 10231, 48 h, read-out: GI. A digest of the protocol: as §2
Assay [13] can be described thus: Antioxidant activity assessed as DPPH radical scavenging activity at 160 uM incubated for 30 mins under dark condition. The procedure, abridged: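 Compound at 160 µM incubated with 100 µM DPPH in ethanolic medium, stirred in the dark for 30 min, read at 517 nm. Resveratrol as positive control. Three independent experiments, each in triplicate.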

With `C[C@@H]1[C@H](O)[C@@H](C)/C=C/C=C/C=C/C=C/C=C/C=C/C=C/[C@H](O[C@@H]2O[C@H](C)[C@@H](O)[C@H](N)[C@@H]2O)C[C@@H]2O[C@](O)(C[C@@H](O)C[C@@H](O)[C@H](O)CC[C@@H](O)C[C@@H](O)CC(=O)O[C@H]1C)C[C@H](O)[C@H]2C(=O)O` [AMPHOTERICIN B], in the assay with Candida albicans [1], the MIC50 is 0.06 µg/mL (≈ 0.0649 µM) and the MIC80 is 0.12 µg/mL (≈ 0.13 µM). Besides, in assay [2], the MIC50 was determined as 0.12 µg/mL (≈ 0.13 µM) and the MIC80 was found to be 0.25 µg/mL (≈ 0.271 µM).
For the compound `CC(C)(C)c1ccc2nc(-c3ccccc3)cc(-c3ccccc3)c2c1`, the inhibition of growth at 62.5 µg/mL in the assay with Candida albicans [3] was found to be 0%. In addition, the inhibition of growth at 31.25 µg/mL with Candida albicans [4] is 0%. In addition, the MIC50 in the assay on Candida albicans [1] is over 250 µg/mL; in [2], 3.9 µg/mL (≈ 11.6 µM). Besides, the MIC80 against Candida albicans [1] was over 250 µg/mL; in assay [2], 15.6 µg/mL (≈ 46.2 µM). The inhibition of growth at 7.81 µg/mL with Candida albicans [5] came out at 0%. In addition, the inhibition of growth at 15.62 µg/mL with Candida albicans [6] turned out to be 0%. In addition, the Activity in assay [7] came out at 50%. Further, the inhibition of growth at 250 µg/mL in the assay on Candida albicans [8] was found to be 7.81%. Further, the inhibition of growth at 3.9 µg/mL in the assay with Candida albicans [9] is 0%. The SC50 in assay [10] and in assay [11] was over 250 µM each time. Further, in the assay with Candida albicans [12], the inhibition of growth at 125 µg/mL worked out at 1.84%.
Turning to `FC(F)(F)c1ccc2nc(-c3ccccc3)cc(-c3ccccc3)c2c1`, the inhibition of growth at 62.5 µg/mL in the assay with Candida albicans [3] was found to be 8.77%. In addition, the inhibition of growth at 31.25 µg/mL with Candida albicans [4] came out at 7.83%. For the same compound, the results for the MIC50 (in the assay on Candida albicans [1]; in [2]) were over 250 µg/mL and 250 µg/mL (≈ 716 µM), respectively. Moreover, the MIC80 against Candida albicans [1] is over 250 µg/mL; in assay [2] it was 250 µg/mL (≈ 716 µM). For the same compound, the inhibition of growth at 7.81 µg/mL in the assay on Candida albicans [5] worked out at 2.81%. Moreover, the Activity in assay [13] fell in the range of 45 to 55%. Moreover, the inhibition of growth at 15.62 µg/mL with Candida albicans [6] was 3.65%. For the same compound, the inhibition of growth at 250 µg/mL in the assay with Candida albicans [8] worked out at 20.1%. Besides, the inhibition of growth at 3.9 µg/mL in the assay on Candida albicans [9] came to 0%. The values for the SC50 in assay [10] and in assay [11] were over 250 µM and 261 µM, respectively. In addition, the inhibition of growth at 125 µg/mL in the assay with Candida albicans [12] is 14%.
For the compound `FC(F)(F)c1cc2nc(-c3ccccc3)cc(-c3ccccc3)c2cc1Cl`, the inhibition of growth at 62.5 µg/mL in the assay on Candida albicans [3] worked out at 15.7%. Besides, the inhibition of growth at 31.25 µg/mL in the assay on Candida albicans [4] was 9.41%. In the assay on Candida albicans [1], this compound had an MIC50 of 250 µg/mL (≈ 651 µM) and an MIC80 of over 250 µg/mL. The inhibition of growth at 7.81 µg/mL in the assay with Candida albicans [5] amounted to 3.5%. For the same compound, the inhibition of growth at 15.62 µg/mL in the assay on Candida albicans [6] was 5.36%. Moreover, the inhibition of growth at 250 µg/mL in the assay on Candida albicans [8] was 54.1%. Moreover, in assay [2], the MIC50 was 250 µg/mL (≈ 651 µM) and the MIC80 was over 250 µg/mL. In addition, in the assay with Candida albicans [9], the inhibition of growth at 3.9 µg/mL is 0%. The inhibition of growth at 125 µg/mL in the assay with Candida albicans [12] worked out at 25.7%.
On to `Oc1ccc(/C=C/c2cc(O)cc(O)c2)cc1`, for which the outcome in assay [13] and in assay [7] was Active. For the same compound, the SC50 in assay [10] was determined as 255 µM; in [11] it was 8.2 µM.
Consider `O=[N+]([O-])c1ccc(-c2cc(-c3ccccc3)c3cc(Br)ccc3n2)cc1`, for which, in the assay on Candida albicans [3], the inhibition of growth at 62.5 µg/mL came to 4.28%. In addition, the inhibition of growth at 31.25 µg/mL in the assay on Candida albicans [4] turned out to be 4.01%. Moreover, in the assay on Candida albicans [1], the MIC50 was over 250 µg/mL and the MIC80 was over 250 µg/mL. For the same compound, in the assay with Candida albicans [5], the inhibition of growth at 7.81 µg/mL was 1.55%. The Activity in [13] amounted to 40%. Also, the inhibition of growth at 15.62 µg/mL in the assay on Candida albicans [6] was 2.64%. Moreover, the outcome in assay [7] was Active. For the same compound, in the assay with Candida albicans [8], the inhibition of growth at 250 µg/mL turned out to be 18.2%. Also, in assay [2], the MIC50 is over 250 µg/mL and the MIC80 was over 250 µg/mL. Moreover, the inhibition of growth at 3.9 µg/mL with Candida albicans [9] turned out to be 0%. In the assay on Candida albicans [12], the inhibition of growth at 125 µg/mL was 5.11%.
Take `CSc1ccc2nc(-c3ccccc3)cc(-c3ccccc3)c2c1`: the inhibition of growth at 62.5 µg/mL in the assay on Candida albicans [3] came to 21.7%. Moreover, the inhibition of growth at 31.25 µg/mL with Candida albicans [4] was 16%. Further, in the assay with Candida albicans [1], the MIC50 amounted to 250 µg/mL (≈ 763 µM) and the MIC80 is over 250 µg/mL. In addition, in the assay with Candida albicans [5], the inhibition of growth at 7.81 µg/mL was determined as 11.2%. Besides, the inhibition of growth at 15.62 µg/mL in the assay on Candida albicans [6] stood at 11.2%. Besides, the result in assay [7] was Active. Moreover, the inhibition of growth at 250 µg/mL in the assay on Candida albicans [8] was 66.3%. In assay [2], the MIC50 is 15.6 µg/mL (≈ 47.6 µM) and the MIC80 was found to be 31.2 µg/mL (≈ 95.3 µM). Besides, the inhibition of growth at 3.9 µg/mL in the assay with Candida albicans [9] came to 4.72%. The inhibition of growth at 125 µg/mL with Candida albicans [12] amounted to 39.2%.
